Data reported in ChEMBL document CHEMBL4732138, “Evaluation of the Structure-Activity Relationship of Microtubule-Targeting 1,2,4-Triazolo[1,5-a]pyrimidines Identifies New Candidates for Neurodegenerative Tauopathies” (J Med Chem, 2021).
Calls of active or inactive are those of the source. The calls are words filed in the database; no cut-off is given here.

Legend:
Tubulin (Homo sapiens) [1] = biological target: T1, Tubulin (Homo sapiens) (UniProt P68371+Q9H4B7+P0DPH7+P68366+Q13509+Q71U36+P04350+Q3ZCM7+P07437+P68363+Q9BQE3+Q6PEY2+Q13885+Q9BVA1+Q9BUF5); assay: Stabilization of microtubules in human QBI293 cells assessed as fold change in alpha tubulin levels at 1 uM after 4 hrs by ELISA relative to DMSO; format: cell-based
How it was run: (§1)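 QBI293 cells were grown in DMEM with 10% FBS, 2 mM L-glutamine and penicillin/streptomycin, then plated at 6 × 10^5 cells/well and left overnight. Medium was replaced with fresh medium holding vehicle (DMSO) or compound, and cells were incubated 4 h. Whole-cell extract supernatants were protein-normalized by BCA assay. AcTub and α-tubulin were quantified by ELISA against standard curves. Values are fold-change over DMSO, analysed by one-way ANOVA.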

Tubulin (Homo sapiens) [2] = biological target: T1, Tubulin (Homo sapiens); assay: Stabilization of microtubules in human QBI293 cells assessed as fold change in acetylated tubulin levels at 10 uM after 4 hrs by ELISA relative to cevipabulin; format: cell-based
[3] = Ratio of drug concentration in brain to plasma in CD-1 mouse at 2.5 mg/kg, ip administered as single cassette dosing and measured after 1 hr; format: ADME, organism-based; conditions: read-out: BPR
How it was run: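 Groups of three female CD-1 mice, 2–3 months old, cassette-dosed i.p. with 2–3 compounds at the same time, each at 2.5 mg/kg in DMSO. Euthanised 1 h after dosing. Brain hemispheres homogenised in 10 mM ammonium acetate pH 5.7 (50% w/v). Plasma from blood collected in EDTA and centrifuged 4,500 × g, 10 min, 4 °C. Compound levels measured in both; brain/plasma ratio reported.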

Tubulin (Homo sapiens) [4] = biological target: T1, Tubulin (Homo sapiens); assay: Stabilization of microtubules in human QBI293 cells assessed as fold change in acetylated tubulin levels at 10 uM after 4 hrs by ELISA relative to DMSO; format: cell-based; how it was run: as §1
Tubulin (Homo sapiens) [5] = biological target: T1, Tubulin (Homo sapiens); assay: Stabilization of microtubules in human QBI293 cells assessed as fold change in acetylated tubulin levels at 1 uM after 4 hrs by ELISA relative to DMSO; format: cell-based; how it was run: as §1
[6] = n-octanol-water distribution coefficient, log D of the compound at pH 7.4 by shake flask method; format: physicochemical; conditions: n-octanol/water, read-out: logD
How it was run: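 Distribution coefficient between n-octanol and water at pH 7.4, measured by shake-flask method.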

Tubulin (Homo sapiens) [7] = biological target: T1, Tubulin (Homo sapiens); assay: Stabilization of microtubules in human QBI293 cells assessed as fold change in acetylated tubulin levels at 1 uM after 4 hrs by ELISA relative to cevipabulin; format: cell-based
Tubulin (Homo sapiens) [8] = biological target: T1, Tubulin (Homo sapiens); assay: Stabilization of microtubules in human QBI293 cells assessed as fold change in alpha tubulin levels at 10 uM after 4 hrs by ELISA relative to DMSO; format: cell-based; how it was run: as §1
Tubulin (Homo sapiens) [9] = biological target: T1, Tubulin (Homo sapiens); assay: Stabilization of microtubules in human QBI293 cells assessed as decrease in alpha-tubulin levels at 10 uM after 4 hrs by ELISA relative to control; format: cell-based; parameters: scale not given: the % may be the effect or the level left
How it was run: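 QBI293 cells grown in DMEM with 10% FBS, 2 mM L-glutamine and penicillin/streptomycin, plated at 6 × 10^5 cells/well and left overnight. […] Whole-cell extract supernatants protein-normalised by BCA. Total α-tubulin measured by ELISA against standard curves, reported as fold-change over DMSO-treated cells; one-way ANOVA.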

Primary cortical neuron [10] = assay: Stabilization of microtubules in CD-1 mouse primary cortical neurons assessed as prevention of microtubule collapse by causing increase in acetyl tubulin levels at 10 uM incubated for 8 hrs in presence of phosphatase inhibitor OA by ELISA; format: tissue-based
How it was run: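 Mouse cortical neurons are plated at 6 × 10^5 cells/well and grown 10 days. […] Acetyl-tubulin in homogenates is measured by ELISA.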

Primary cortical neuron [11] = assay: Stabilization of microtubules in Spargue-Dawley rat primary cortical neurons assessed as prevention of microtubule collapse by causing increase in acetyl tubulin levels at 1 uM incubated for 8 hrs in presence of phosphatase inhibitor OA by fluorescence microscopy analysis; format: tissue-based
How it was run: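 Rat cortical neurons are grown 10 days on coverslips. They are treated 8 h with or without 15 nM okadaic acid, with or without test compound at 1 µM. Axonal acetyl-tubulin is then assessed by immunostaining.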

[12] = Half life in CD-1 mouse plasma at 5 mg/kg, ip administered as single cassette dosing and measured upto 16 hrs; format: ADME, organism-based
How it was run: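 CD-1 mice, female, 2–3 months old, three per group, given a single i.p. dose of 5 mg/kg dissolved in DMSO. Brain and plasma sampled over 16 h. Plasma is from blood collected in 0.5 M EDTA and spun 10 min at 4,500 × g, 4 °C. Brain hemispheres are sonicated in 10 mM ammonium acetate pH 5.7 (50% w/v). Compound levels are measured in plasma and brain homogenates.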

Tubulin (Homo sapiens) [13] = biological target: T1, Tubulin (Homo sapiens); assay: Stabilization of microtubules in human QBI293 cells assessed as increase in acetylated tubulin levels after 4 hrs by ELISA; format: cell-based
How it was run: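 QBI293 cells are grown in DMEM with 10% FBS, 2 mM L-glutamine and penicillin/streptomycin, plated at 6 × 10^5 cells/well and incubated overnight. […] Acetyl- and total α-tubulin in whole-cell extract supernatants are measured by ELISA against standard curves, with protein by BCA. Values are fold-change over DMSO; AcTub is also given relative to 100 nM cevipabulin positive control. Significance is by one-way ANOVA.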

[14] = Ratio of drug concentration in brain to plasma in CD-1 mouse at 5 mg/kg, ip administered as single cassette dosing and measured after 1 hr; format: ADME, organism-based; conditions: read-out: BPR
How it was run: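 Groups of three female CD-1 mice (2–3 months old) received one i.p. dose of 5 mg/kg in DMSO and were euthanized 1 h later. Brain hemispheres were sonicated in 10 mM ammonium acetate, pH 5.7 (50% w/v). Plasma came from blood collected in 0.5 M EDTA, spun 10 min at 4,500 × g, 4 °C. B/P is the ratio of brain to plasma compound concentration.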

Row | SMILES | fold change (FC) (Tubulin (Homo sapiens) [1]) | fold change (FC) (Tubulin (Homo sapiens) [2]) | Kp at 1 h [3] | fold change (FC) (Tubulin (Homo sapiens) [4]) | fold change (FC) (Tubulin (Homo sapiens) [5]) | logD [6] | fold change (FC) (Tubulin (Homo sapiens) [7]) | fold change (FC) (Tubulin (Homo sapiens) [8]) | Activity (Tubulin (Homo sapiens) [9]) | Activity (Primary cortical neuron [10]) | Activity (Primary cortical neuron [11]) | half-life [12] | Activity (Tubulin (Homo sapiens) [13]) | Kp at 1 h [14]
1 | CC(C)[C@@H](C)Nc1c(-c2c(F)cc(C#N)cc2F)c(Cl)nc2ncnn12 | 0.93 | 0.69 | 0.7 | 4.28 | 3.8 | 2.47 | 0.62 | 0.94 | – | – | – | – | – | –
2 | N#Cc1cc(F)c(-c2c(Cl)nc3ncnn3c2N2CCCCCC2)c(F)c1 | 0.98 | 1.82 | 0.7 | 11.2 | 6.4 | 2.12 | 1.04 | 0.99 | – | – | – | – | – | –
3 | CC(C)[C@H](Nc1c(-c2c(F)cc(F)cc2F)c(Cl)nc2ncnn12)C(F)(F)F | – | – | – | – | – | – | – | – | 39% | – | – | – | – | –
4 | CC(Cc1c(-c2c(F)cc(F)cc2F)c(Cl)nc2ncnn12)C(F)(F)F (stereo not drawn) | 1.03 | 0.53 | – | 2.29 | 2.3 | – | 0.53 | 0.78 | 22% | – | – | – | – | –
5 | C[C@@H](Nc1c(-c2c(F)cc(C#N)cc2F)c(Cl)nc2ncnn12)C(C)(C)C | – | – | 0.7 | – | – | 2.35 | – | – | – | Active | Active | 1.8 h | – | –
6 | CC(C)[C@@H](C)Nc1c(-c2c(F)cc(F)cc2F)c(Cl)nc2ncnn12 | – | – | – | – | – | 3.51 | – | – | – | – | Active | 1.1 h | Dose-dependent effect | 2.7
7 | Fc1cc(F)c(-c2c(Cl)nc3ncnn3c2N2CCCCCC2)c(F)c1 | 0.99 | 0.74 | – | 6.87 | 4.16 | 3.38 | 0.45 | 0.99 | – | – | – | – | Dose-dependent effect | 1.4
